Measurements published in ChEMBL document CHEMBL1144491, “Synthesis and characterization of styrylchromone derivatives as beta-amyloid imaging agents” (Bioorg Med Chem, 2007).

Legend:
[1] = Partition coefficient, log P at pH 7.4; format: physicochemical; conditions: octanol/water
In short: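 HPLC-purified radioiodinated tracer partitioned between 3 mL 1-octanol and 3 mL 0.1 M phosphate buffer pH 7.4. Vortexed 3 min at room temperature, then centrifuged 5 min. 0.5 mL samples from each layer well-counted. Ratio taken of octanol to buffer cpm/0.5 mL. Octanol layer re-partitioned until values were consistent. Done in triplicate and repeated three times.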

[2] = test system: Blood; assay: Biodistribution in ddY mouse blood assessed as radioactivity at 0.5 uCi, iv after 2 mins; format: ADME, organism-based; conditions: in vivo
In short: (§1)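 Normal mice given no-carrier-added 125I-labelled tracer (HPLC-purified) by intravenous injection, then sampled at 2, 10, 30 and 60 min. Radioactivity expressed as % injected dose per gram of tissue, and per whole organ for stomach. Values are mean (SD) of 3–5 animals per time point.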

[3] = test system: Blood; assay: Biodistribution in ddY mouse blood assessed as radioactivity at 0.5 uCi, iv after 10 mins; format: ADME, organism-based; conditions: in vivo; in short: as §1
[4] = test system: Blood; assay: Biodistribution in ddY mouse blood assessed as radioactivity at 0.5 uCi, iv after30 mins; format: ADME, organism-based; conditions: in vivo, 0.5 h; in short: as §1
[5] = test system: Blood; assay: Biodistribution in ddY mouse blood assessed as radioactivity at 0.5 uCi, iv after 60 mins; format: ADME, organism-based; conditions: in vivo, 1 h; in short: as §1
[6] = test system: Liver; assay: Biodistribution in ddY mouse liver assessed as radioactivity at 0.5 uCi, iv after 2 mins; format: ADME, organism-based; conditions: in vivo; in short: as §1
[7] = test system: Liver; assay: Biodistribution in ddY mouse liver assessed as radioactivity at 0.5 uCi, iv after 10 mins; format: ADME, organism-based; conditions: in vivo; in short: as §1
[8] = test system: Liver; assay: Biodistribution in ddY mouse liver assessed as radioactivity at 0.5 uCi, iv after 30 mins; format: ADME, organism-based; conditions: in vivo, 0.5 h; in short: as §1
[9] = test system: Liver; assay: Biodistribution in ddY mouse liver assessed as radioactivity at 0.5 uCi, iv after 60 mins; format: ADME, organism-based; conditions: in vivo, 1 h; in short: as §1
[10] = test system: Kidney; assay: Biodistribution in ddY mouse kidney assessed as radioactivity at 0.5 uCi, iv after 2 mins; format: ADME, organism-based; conditions: in vivo; in short: as §1
[11] = test system: Kidney; assay: Biodistribution in ddY mouse kidney assessed as radioactivity at 0.5 uCi, iv after 10 mins; format: ADME, organism-based; conditions: in vivo; in short: as §1
[12] = test system: Kidney; assay: Biodistribution in ddY mouse kidney assessed as radioactivity at 0.5 uCi, iv after 30 mins; format: ADME, organism-based; conditions: in vivo, 0.5 h; in short: as §1
[13] = test system: Kidney; assay: Biodistribution in ddY mouse kidney assessed as radioactivity at 0.5 uCi, iv after 60 mins; format: ADME, organism-based; conditions: in vivo, 1 h; in short: as §1
[14] = test system: Intestine; assay: Biodistribution in ddY mouse intestine assessed as radioactivity at 0.5 uCi, iv after 2 mins; format: ADME, organism-based; conditions: in vivo; in short: as §1
[15] = test system: Intestine; assay: Biodistribution in ddY mouse intestine assessed as radioactivity at 0.5 uCi, iv after10 mins; format: ADME, organism-based; conditions: in vivo, 10 min; in short: as §1
[16] = test system: Intestine; assay: Biodistribution in ddY mouse intestine assessed as radioactivity at 0.5 uCi, iv after 30 mins; format: ADME, organism-based; conditions: in vivo, 0.5 h; in short: as §1
[17] = test system: Intestine; assay: Biodistribution in ddY mouse intestine assessed as radioactivity at 0.5 uCi, iv after 60 mins; format: ADME, organism-based; conditions: in vivo, 1 h; in short: as §1
[18] = test system: Spleen; assay: Biodistribution in ddY mouse spleen assessed as radioactivity at 0.5 uCi, iv after 2 mins; format: ADME, organism-based; conditions: in vivo; in short: as §1
[19] = test system: Spleen; assay: Biodistribution in ddY mouse spleen assessed as radioactivity at 0.5 uCi, iv after 10 mins; format: ADME, organism-based; conditions: in vivo; in short: as §1
[20] = test system: Spleen; assay: Biodistribution in ddY mouse spleen assessed as radioactivity at 0.5 uCi, iv after 30 mins; format: ADME, organism-based; conditions: in vivo, 0.5 h; in short: as §1
[21] = test system: Spleen; assay: Biodistribution in ddY mouse spleen assessed as radioactivity at 0.5 uCi, iv after 60 mins; format: ADME, organism-based; conditions: in vivo, 1 h; in short: as §1
[22] = test system: Pancreas; assay: Biodistribution in ddY mouse pancreas assessed as radioactivity at 0.5 uCi, iv after 2 mins; format: ADME, organism-based; conditions: in vivo; in short: as §1
[23] = test system: Pancreas; assay: Biodistribution in ddY mouse pancreas assessed as radioactivity at 0.5 uCi, iv after 10 mins; format: ADME, organism-based; conditions: in vivo; in short: as §1
[24] = test system: Pancreas; assay: Biodistribution in iv dosed ddY mouse pancreas assessed as radioactivity after 30 mins; format: ADME, organism-based; conditions: in vivo, 0.5 h; in short: as §1
[25] = test system: Pancreas; assay: Biodistribution in ddY mouse pancreas assessed as radioactivity at 0.5 uCi, iv after 60 mins; format: ADME, organism-based; conditions: in vivo, 1 h; in short: as §1
[26] = test system: Heart; assay: Biodistribution in ddY mouse heart assessed as radioactivity at 0.5 uCi, iv after 2 mins; format: ADME, organism-based; conditions: in vivo; in short: as §1
[27] = test system: Heart; assay: Biodistribution in ddY mouse heart assessed as radioactivity at 0.5 uCi, iv after 10 mins; format: ADME, organism-based; conditions: in vivo; in short: as §1
[28] = test system: Heart; assay: Biodistribution in ddY mouse heart assessed as radioactivity at 0.5 uCi, iv after 30 mins; format: ADME, organism-based; conditions: in vivo, 0.5 h; in short: as §1
[29] = test system: Heart; assay: Biodistribution in ddY mouse heart assessed as radioactivity at 0.5 uCi, iv after 60 mins; format: ADME, organism-based; conditions: in vivo, 1 h; in short: as §1
[30] = test system: Stomach; assay: Biodistribution in ddY mouse stomach assessed as radioactivity at 0.5 uCi, iv after 2 mins; format: ADME, organism-based; conditions: in vivo; in short: as §1
[31] = test system: Stomach; assay: Biodistribution in ddY mouse stomach assessed as radioactivity at 0.5 uCi, iv after10 mins; format: ADME, organism-based; conditions: in vivo, 10 min; in short: as §1
[32] = test system: Stomach; assay: Biodistribution in ddY mouse stomach assessed as radioactivity at 0.5 uCi, iv after 30 mins; format: ADME, organism-based; conditions: in vivo, 0.5 h; in short: as §1
[33] = test system: Stomach; assay: Biodistribution in ddY mouse stomach assessed as radioactivity at 0.5 uCi, iv after 60 mins; format: ADME, organism-based; conditions: in vivo, 1 h; in short: as §1
[34] = test system: Brain; assay: Biodistribution in ddY mouse brain assessed as radioactivity at 0.5 uCi, iv after 2 mins; format: ADME, organism-based; conditions: in vivo; in short: as §1
[35] = test system: Brain; assay: Biodistribution in ddY mouse brain assessed as radioactivity at 0.5 uCi, iv after 10 mins; format: ADME, organism-based; conditions: in vivo; in short: as §1
[36] = test system: Brain; assay: Biodistribution in ddY mouse brain assessed as radioactivity at 0.5 uCi, iv after 30 mins; format: ADME, organism-based; conditions: in vivo, 0.5 h; in short: as §1
[37] = test system: Brain; assay: Biodistribution in ddY mouse brain assessed as radioactivity at 0.5 uCi, iv after 60 mins; format: ADME, organism-based; conditions: in vivo; in short: as §1
[38] = Binding affinity at amyloid peptide plaques; parameters: species or system Homo sapiens
In short: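 Saturation binding to synthetic Aβ(1–40) aggregates (57 nM final), pre-aggregated at 0.5 mg/mL in pH 7.4 10 mM sodium phosphate/1 mM EDTA, 37 °C, 42 h with shaking. Radioiodinated ligand 1–125 nM final (made by mixing with cold compound), in 10% ethanol, 3 h at room temperature. Filtered on GF/B, bound 125I gamma-counted. Nonspecific binding defined with 1 µM cold ligand. Kd by Scatchard analysis.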

| SMILES | logD [1] | Drug uptake [2] | Drug uptake [3] | Drug uptake [4] | Drug uptake [6] | Drug uptake [7] | Drug uptake [8] | Drug uptake [10] | Drug uptake [11] | Drug uptake [12] | Drug uptake [14] | Drug uptake [15] | Drug uptake [16] | Drug uptake [18] | Drug uptake [19] | Drug uptake [20] | Drug uptake [22] | Drug uptake [23] | Drug uptake [24] | Drug uptake [34] | also measured |
| --- | --- | --- | --- | --- | --- | --- | --- | --- | --- | --- | --- | --- | --- | --- | --- | --- | --- | --- | --- | --- | --- |
| Nc1ccc(/C=C/c2cc(=O)c3cc([125I])ccc3o2)cc1 | 1.65 | 2.34 % ID/g | 2.44 % ID/g | 2.56 % ID/g | 13.23 % ID/g | 14.49 % ID/g | 10.27 % ID/g | 11.94 % ID/g | 6.99 % ID/g | 4.91 % ID/g | 2.84 % ID/g | 5.51 % ID/g | 11.71 % ID/g | 4.23 % ID/g | 3.64 % ID/g | 2.92 % ID/g | 6.58 % ID/g | 5.18 % ID/g | 3.07 % ID/g | 4.88 % ID/g | Drug uptake [5]: 2.27 % ID/g; Drug uptake [9]: 8.16 % ID/g; Drug uptake [13]: 3.76 % ID/g; Drug uptake [17]: 16.08 % ID/g; Drug uptake [21]: 2.16 % ID/g; Drug uptake [25]: 1.11 % ID/g; Drug uptake [26]: 8.4 % ID/g; Drug uptake [27]: 3.78 % ID/g; Drug uptake [28]: 2.43 % ID/g; Drug uptake [29]: 1.64 % ID/g; Drug uptake [30]: 1.24 %ID; Drug uptake [31]: 1.81 %ID; Drug uptake [32]: 2.17 %ID; Drug uptake [33]: 3.29 %ID; Drug uptake [35]: 4.4 % ID/g; Drug uptake [36]: 2.78 % ID/g; Drug uptake ([37]; 1 h): 1.62 % ID/g; Kd [38]: 32 nM |
| CN(C)c1ccc(-c2cn3cc([125I])ccc3n2)cc1 | – | – | – | – | – | – | – | – | – | – | – | – | – | – | – | – | – | – | – | 2.88% | Drug uptake ([37]; 30 min, in the assay text read “after 30 mins” for “after 60 mins”): 0.26 % ID/g; Ki [38]: […] |
| CN(C)c1ccc(/C=C/c2cc(=O)c3cc([125I])ccc3o2)cc1 | 2.65 | 2.62 % ID/g | 1.44 % ID/g | 1.13 % ID/g | 11.17 % ID/g | 10.15 % ID/g | 7.72 % ID/g | 6.7 % ID/g | 4.51 % ID/g | 3.69 % ID/g | 1.45 % ID/g | 4.95 % ID/g | 12.68 % ID/g | 2.43 % ID/g | 2.01 % ID/g | 1.38 % ID/g | 3.02 % ID/g | 2.73 % ID/g | 1.34 % ID/g | 1.14 % ID/g | Drug uptake [26]: 6.25 % ID/g; Drug uptake [27]: 1.75 % ID/g; Drug uptake [28]: 1.27 % ID/g; Drug uptake [30]: 0.7 %ID; Drug uptake [31]: 1.14 %ID; Drug uptake [32]: 1.23 %ID; Drug uptake [35]: 1.76 % ID/g; Drug uptake [36]: 1.37 % ID/g; Kd [38]: 8.7 nM |
| CNc1ccc(/C=C/c2cc(=O)c3cc([125I])ccc3o2)cc1 | 2.15 | 3.21 % ID/g | 2.44 % ID/g | 2.19 % ID/g | 14.55 % ID/g | 14.41 % ID/g | 11.13 % ID/g | 10.41 % ID/g | 7.05 % ID/g | 5.48 % ID/g | 2.59 % ID/g | 8.55 % ID/g | 16.72 % ID/g | 3.88 % ID/g | 4.42 % ID/g | 2.66 % ID/g | 4.92 % ID/g | 3.56 % ID/g | 2.25 % ID/g | 2.84 % ID/g | Drug uptake [5]: 1.79 % ID/g; Drug uptake [9]: 7.82 % ID/g; Drug uptake [13]: 3.52 % ID/g; Drug uptake [17]: 19.16 % ID/g; Drug uptake [21]: 1.51 % ID/g; Drug uptake [25]: 1.32 % ID/g; Drug uptake [26]: 6.92 % ID/g; Drug uptake [27]: 3.31 % ID/g; Drug uptake [28]: 2.09 % ID/g; Drug uptake [29]: 1.47 % ID/g; Drug uptake [30]: 1 %ID; Drug uptake [31]: 1.89 %ID; Drug uptake [32]: 2.01 %ID; Drug uptake [33]: 1.9 %ID; Drug uptake [35]: 2.96 % ID/g; Drug uptake [36]: 1.86 % ID/g; Drug uptake ([37]; 1 h): 0.99 % ID/g; Kd [38]: 17.5 nM |
